The source of these data is ChEMBL document CHEMBL1938254, “Semisynthetic neoboutomellerone derivatives as ubiquitin-proteasome pathway inhibitors” (Bioorg Med Chem, 2012).

Assay type in all cases: cell-based
The test system of test [1] is DLD-1. Description: Inhibition of 20S proteasome activity in human DLD1 cells transfected with 4Ub-Luc gene assessed as bioluminescence induction factor at 10 uM after 8 hrs by luciferase reporter gene assay relative to epoxomicin. In outline: (§1)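 Stably transfected DLD-1 cells expressing 4Ub-Luc reporter, cultured in MEM with 5% heat-inactivated serum. Seeded at 10⁴ cells/well and treated with compound or solvent for 8 h. Luciferase activity in lysates read by luminometer. Induction factor = signal of treated over untreated cells, normalised to epoxomicin at 10^-7 M run in parallel (set to 100). IF ≥10 counted active.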

Test [2] concerns DLD-1. Description: Inhibition of 20S proteasome in human DLD1 cells transfected with 4Ub-Luc gene assessed as bioluminescence induction factor at 1 uM after 8 hrs by luciferase reporter gene assay relative to epoxomicin. In outline: as §1
Test [3] has as its system DLD-1. Put plainly: Inhibition of 20S proteasome in human DLD1 cells transfected with 4Ub-Luc gene assessed as bioluminescence induction factor at 0.5 uM after 8 hrs by luciferase reporter gene assay relative to epoxomicin. The procedure, abridged:
as §1

The subject of test [4] is DLD-1. Description: Inhibition of 20S proteasome in human DLD1 cells transfected with 4Ub-Luc gene assessed as bioluminescence induction factor at 5 uM after 8 hrs by luciferase reporter gene assay relative to epoxomicin. The procedure, abridged:
as §1
Background: Reporter assays use an easily measured gene product as a stand-in for the process of interest.

The nature of test [5]: Inhibition of peptide-glutamyl-peptide-hydrolyzing activity of 20S proteasome in human DLD1 cells transfected with 4Ub-Luc gene using Z-Leu-Leu-Glu-AMC as substrate after 6 hrs by spectrofluorometric analysis. The settings on record: dld-1. The procedure, abridged: (§2)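 DLD-1 4Ub-Luc cells seeded at 10⁴ cells/well, exposed to compound or solvent for 6 h, then 30 min in reaction buffer (30 mM Tris–HCl pH 7.5, 1 mM ATP). Chymotrypsin-like and PGPH activities read with specific fluorogenic substrates.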

A short description of test [6]: Inhibition of chymotrypsin-like activity of 20S proteasome in human DLD1 cells transfected with 4Ub-Luc gene using Succinyl-Leu-Leu-Val-Tyr-AMC as substrate after 6 hrs by spectrofluorometric analysis. The settings on record: dld-1. In outline:
as §2

“And” between values parts separate entries of the source, which are not always exact repeats. Identical values can stand only once.

Turning to `C=C(C(=O)[C@H](O)[C@@H](C)[C@H]1[C@@H](OC(C)=O)C[C@@]2(C)[C@@H]3CC[C@H]4[C@H](C)C(=O)C=C[C@@]45C[C@@]35CC[C@]12C)[C@@H](C)COC(=O)N1CCN(C)CC1`, the fold change (FC) in test [1] was 1.5 and 1.4; in test [2], 69 and 70; in test [3] it was 15.4 and 12; in test [4], 7.1 and 4.5.
In general, IC50 refers to the concentration at which inhibition is half-maximal. Low values mean greater potency in that assay, high ones weaker potency in that assay. Turning to `C=CC(=O)OC[C@H](C)C(=C)C(=O)[C@H](OC(C)=O)[C@@H](C)[C@H]1[C@@H](OC(C)=O)C[C@@]2(C)[C@@H]3CC[C@H]4[C@H](C)C(=O)C=C[C@@]45C[C@@]35CC[C@]12C`, the fold change (FC) in test [1] came to 2.2; in test [2] it was 20; in test [3], 1.4; in test [4], 18. Moreover, the 50% inhibitory concentration (IC50) in test [5] was determined as 13 µM; in test [6] it was 14 µM.
Take `C=C(C(=O)[C@H](OC(C)=O)[C@@H](C)[C@H]1[C@@H](OC(C)=O)C[C@@]2(C)[C@@H]3CC[C@H]4[C@H](C)/C(=N/OCc5ccccc5)C=C[C@@]45C[C@@]35CC[C@]12C)[C@@H](C)CO`: the fold change (FC) was 5.6 in test [1], 0.8 in test [2] and 12 in test [4]. Further, the concentration for half-maximal inhibition (IC50) in test [5] worked out at 11 µM; in test [6], 10 µM.
The like results for `CC(=O)O[C@H]1C[C@@]2(C)[C@@H]3CC[C@H]4[C@H](C)C(=O)C=C[C@@]45C[C@@]35CC[C@]2(C)[C@H]1[C@H](C)[C@@H](OC(C)=O)C(=O)C=C(C)C` were, in that order, 44, 1.1, 34, greater than 1000 µM and greater than 1000 µM.
Consider `C=C(C(=O)[C@H](OS(=O)(=O)O)[C@@H](C)[C@H]1[C@@H](OC(C)=O)C[C@@]2(C)[C@@H]3CC[C@H]4[C@H](C)C(=O)C=C[C@@]45C[C@@]35CC[C@]12C)[C@@H](C)COS(=O)(=O)O`, for which the fold change (FC) in test [1] is 1.1; in test [2] it was 1; in test [3], 1; in test [4], 1. In addition, the IC50 in test [5] and in test [6] was greater than 1000 µM each time.
In the case of `CC(=O)O[C@H]1C[C@@]2(C)[C@@H]3CC[C@H]4[C@H](C)C(=O)C=C[C@@]45C[C@@]35CC[C@]2(C)[C@H]1[C@H](C)[C@@H](O)C(=O)C=C(C)C`, the fold change (FC) in test [1] turned out to be 53; in test [2], 1.1; in test [4] it was 5.2. The IC50 in test [5] and in test [6] was greater than 1000 µM each time.
`C=C(C(=O)[C@H](OC(C)=O)[C@@H](C)[C@H]1[C@@H](OC(C)=O)C[C@@]2(C)[C@@H]3CC[C@H]4[C@H](C)C(=O)C=C[C@@]45C[C@@]35CC[C@]12C)[C@@H](C)COC(=O)CCl`: the results for the fold change (FC) in test [1], in test [2] and in test [4] were 19, 12 and 52, respectively. In addition, the IC50 in test [5] and in test [6] was greater than 1000 µM in each case.
Regarding `C=C(C(=O)[C@H](O)[C@@H](C)[C@H]1[C@@H](OC(C)=O)C[C@@]2(C)[C@@H]3CC[C@H]4[C@H](C)C(=O)C=C[C@@]45C[C@@]35CC[C@]12C)[C@@H](C)COCOC(C)=O`, the fold change (FC) in test [1] stood at 3; in test [2], 40; in test [3], 1.7; in test [4], 34. Further, the IC50 in test [5] is 31 µM; in test [6], 22 µM.
Take `C=CCOC[C@H](C)C(=C)C(=O)[C@H](OC(C)=O)[C@@H](C)[C@H]1[C@@H](OC(C)=O)C[C@@]2(C)[C@@H]3CC[C@H]4[C@H](C)C(=O)C=C[C@@]45C[C@@]35CC[C@]12C`: the fold change (FC) came to 19 in test [1], 15 in test [2], 1.8 in test [3] and 49 in test [4]. The IC50 in test [5] and in test [6] was 100 µM each time.
As for `C=C(C(=O)[C@H](OC(C)=O)[C@@H](C)[C@H]1[C@@H](OC(C)=O)C[C@@]2(C)[C@@H]3CC[C@H]4[C@H](C)C(=O)CC[C@@]45C[C@@]35CC[C@]12C)[C@@H](C)CO`, the fold change (FC) is 48 in test [1], 0.9 in test [2] and 45 in test [4]. Moreover, the IC50 in test [5] stood at 13 µM; in test [6] it was 17 µM.
For `C=C(C(=O)[C@H](OC(C)=O)[C@@H](C)[C@H]1[C@@H](OC(C)=O)C[C@@]2(C)[C@@H]3CC[C@H]4[C@H](C)/C(=N\NC(N)=O)C=C[C@@]45C[C@@]35CC[C@]12C)[C@@H](C)CO`, the fold change (FC) is 30 in test [1], 1.4 in test [2] and 99 in test [4]. Besides, the figures for the IC50 in test [5] and in test [6] were 4.1 µM and 8.6 µM, respectively.
For `C=C(C(=O)[C@H](OC(C)=O)[C@@H](C)[C@H]1[C@@H](OC(C)=O)C[C@@]2(C)[C@@H]3[C@H]4O[C@H]4[C@H]4[C@H](C)C(=O)C=C[C@@]45C[C@@]35CC[C@]12C)[C@@H](C)CO`, in that order: 15, 2.8, 72, 60 µM and 48 µM.
For `C=C(C(=O)[C@H](O)[C@@H](C)[C@H]1[C@@H](OC(C)=O)C[C@@]2(C)[C@@H]3CC[C@H]4[C@H](C)C(=O)C=C[C@@]45C[C@@]35CC[C@]12C)C(C)C`, in that order: 20, 2.4, 65, greater than 1000 µM and greater than 1000 µM.
In the case of `C=C(C(=O)[C@H](OC(C)=O)[C@@H](C)[C@H]1[C@@H](OC(C)=O)C[C@@]2(C)[C@@H]3CC[C@H]4[C@H](C)C(=O)C=C[C@@]45C[C@@]35CC[C@]12C)[C@@H](C)COC`, the values for the IC50 in test [5] and in test [6] were 100 µM and 86 µM, respectively. In addition, the fold change (FC) in test [2] came out at 40; in test [3] it was 1.4; in test [4], 44.
For the compound `COCC(C(=O)[C@H](O)[C@@H](C)[C@H]1[C@@H](OC(C)=O)C[C@@]2(C)[C@@H]3CC[C@H]4[C@H](C)C(=O)C=C[C@@]45C[C@@]35CC[C@]12C)[C@@H](C)CO` (stereo partly drawn), the fold change (FC) in test [1] was 2.6; in test [2], 1.1; in test [3] it was 0.9; in test [4], 1.2.
In the case of `C=C(C(=O)[C@H](OC(C)=O)[C@@H](C)[C@H]1[C@@H](OC(C)=O)C[C@@]2(C)[C@@H]3CC[C@H]4[C@H](C)C(=O)C=C[C@@]45C[C@@]35CC[C@]12C)C(C)C`, the fold change (FC) is 19 in test [1], 7.2 in test [2] and 74 in test [4]. Moreover, the IC50 in test [5] and in test [6] was greater than 1000 µM in each case.
As for `C=C(C(=O)[C@H](OC(=O)CNC(=O)OC(C)(C)C)[C@@H](C)[C@H]1[C@@H](OC(C)=O)C[C@@]2(C)[C@@H]3CC[C@H]4[C@H](C)C(=O)C=C[C@@]45C[C@@]35CC[C@]12C)[C@@H](C)CO`, the fold change (FC) in test [1] worked out at 5; in test [2], 14; in test [3] it was 2; in test [4], 36.
Turning to `C=C(C(=O)[C@H](O)[C@@H](C)[C@H]1[C@@H](OC(C)=O)C[C@@]2(C)[C@@H]3CC[C@H]4[C@H](C)C(=O)C=C[C@@]45C[C@@]35CC[C@]12C)[C@@H](C)COC(=O)CNC(=O)OC(C)(C)C`, the fold change (FC) in test [1] was 16; in test [2], 4.8; in test [4], 47. Further, the half-inhibitory concentration (IC50) in test [5] and in test [6] was greater than 1000 µM in each case.
For the compound `C=C(C(=O)[C@H](O)[C@@H](C)[C@H]1[C@@H](OC(C)=O)C[C@@]2(C)[C@@H]3CC[C@H]4[C@H](C)C(=O)C=C[C@@]45C[C@@]35CC[C@]12C)[C@@H](C)COC(=O)CN(C)C`, the fold change (FC) in test [1] was 6.8 and 4; in test [2] it was 22 and 17; in test [3], 1.3; in test [4], 35 and 34.
As for `C=C(C(=O)[C@H](OC(C)=O)[C@@H](C)[C@H]1[C@@H](OC(C)=O)C[C@@]2(C)[C@@H]3CC[C@H]4[C@H](C)/C(=N\OC)C=C[C@@]45C[C@@]35CC[C@]12C)[C@@H](C)CO`, the fold change (FC) in test [1] was found to be 24; in test [2], 0.7; in test [4] it was 3.4. Further, the 50% inhibitory concentration (IC50) amounted to 12 µM in test [5] and 11 µM in test [6].
`C=C(C(=O)[C@H](OC(C)=O)[C@@H](C)[C@H]1[C@@H](OC(C)=O)C[C@@]2(C)[C@@H]3CC[C@H]4[C@H](C)/C(=N/O)C=C[C@@]45C[C@@]35CC[C@]12C)[C@@H](C)CO`: the fold change (FC) in test [2] turned out to be 1; in test [3], 1; in test [4], 103.
